In ChEMBL document CHEMBL4825754, “Antiviral evaluation of hydroxyethylamine analogs: Inhibitors of SARS-CoV-2 main protease (3CLpro), a virtual screening and simulation approach” (Bioorg Med Chem, 2021):

Key:
SARS-CoV-2 [1] = experiment: Antiviral activity against SARS-CoV-2 infected in African green monkey Vero E6 cells assessed as inhibition of viral entry cells preincubated with compound for 1 hr followed by viral infection for 1 hr and later washed with PBS followed by re-incubated with compound for 24 hrs; type: functional, organism-based, Severe acute respiratory syndrome coronavirus 2
Vero C1008 [2] = experiment: Cytotoxicity against African green monkey Vero E6 cells assessed as reduction in cell survival at 50 uM; type: cell-based; conditions: chlorocebus sabaeus, vero c1008, 50 µM
SARS-CoV-2 [3] = experiment: Antiviral activity against SARS-CoV-2 infected in African green monkey Vero E6 cells assessed as inhibition of viral spread cells preincubated with compound for 1 hr followed by viral infection for 1 hr and later washed with PBS followed by re-incubated with compound for 48 hrs; type: functional, organism-based, Severe acute respiratory syndrome coronavirus 2
[4] = target: Replicase polyprotein 1ab (Severe acute respiratory syndrome coronavirus 2) (UniProt P0DTD1); experiment: Inhibition of SARS-CoV-2 3CLpro using TVLQ-AMC probe as substrate at 50 uM preincubated with enzyme for 5 mins followed by substrate addition and measured after 3 hrs for every 15 mins for 1 hr by FRET assay; conditions: time 245.0 min
Method in brief: (§1)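 3CLpro (0.4 µM final) preincubated 5 min at room temperature with compound in Tris-HCl pH 7.3, 1 mM EDTA. TVLQ-AMC added to 40 µM final. Fluorescence (ex 364/em 440 nm) read every 15 min for 1 h and at 3 h, in triplicate. Values normalized to the mean 3 h no-inhibitor control set as 100.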

[5] = target: Replicase polyprotein 1ab (Severe acute respiratory syndrome coronavirus 2) (UniProt P0DTD1); experiment: Inhibition of SARS-CoV-2 3CLpro using TVLQ-AMC probe as substrate at 10 uM preincubated with enzyme for 5 mins followed by substrate addition and measured after 3 hrs for every 15 mins for 1 hr by FRET assay; conditions: time 245.0 min; method in brief: as §1
Vero C1008 [6] = experiment: Cytotoxicity against African green monkey Vero E6 cells assessed as effect on nuclei count; type: cell-based; conditions: chlorocebus sabaeus
[7] = Severe acute respiratory syndrome coronavirus 2, Vero C1008

Row | Compound | IC50 (SARS-CoV-2 [1]; vero e6) [µM] | Activity (Vero C1008 [2]) | IC50 (SARS-CoV-2 [3]; vero e6) [µM] | inhibition [4] [%] | inhibition [5] [%] | Activity (Vero C1008 [6]) | IC50 (SARS-CoV-2 [3]; [7]) [µM] | IC50 (SARS-CoV-2 [1]; [7]) [µM]
1 | IVERMECTIN [listing 1 of 2 here] | 2.7 | Toxic | 6.02 | – | – | – | – | –
2 | IVERMECTIN [listing 2 of 2 here] | – | – | – | 90 | 85 | – | – | –
3 | CC(C)(C)OC(=O)NC(Cc1ccccc1)C(=O)N[C@@H](Cc1ccccc1)[C@@H](O)CN1CCN(Cc2ccc(C(F)(F)F)cc2)CC1 (some centres undefined) | – | – | – | 12 | 5 | Non-Toxic | 12.5 | –
4 | Cc1ccc2c(c1)C(=O)N([C@H](Cc1ccccc1)C(=O)N[C@@H](Cc1ccccc1)[C@@H](O)CN1CCN(C[C@H](O)[C@H](Cc3ccccc3)NC(=O)[C@@H](Cc3ccccc3)N3C(=O)c4ccc(C)cc4C3=O)CC1)C2=O | – | – | – | 12 | 5 | Non-Toxic | 14.7 | 10.9
5 | CC(C)(C)OC(=O)N[C@@H](Cc1ccccc1)[C@@H](O)CN1CCC(N2CCCCC2)CC1 | – | – | – | 12 | 5 | Non-Toxic | 10.1 | 6.33
